From ChEMBL document CHEMBL1148774, “Doxazolidine induction of apoptosis by a topoisomerase II independent mechanism” (J Med Chem, 2007) come the findings set out here.

The source made the active and inactive calls. The rule behind the calls is not given here.

For assay [1], the system named is HL60/MX2. The experiment in a line: Induction of apoptosis in topoisomerase 2 deficient HL60/MX2 cells assessed as annexin V positive cells. In kind it is functional, Homo sapiens. In outline:
(§1)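 HL-60 and HL-60/MX2 cells in RPMI 1640/10% FBS were treated with 100 nM drug or vehicle for 24 h. Cells were washed in cold PBS and stained with annexin V-fluorescein plus propidium iodide in binding buffer (140 mM NaCl, 10 mM HEPES pH 7.4, 2.5 mM CaCl2). The percent annexin V-positive cells was read by flow cytometry.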

In the next assay the test system is A-375. The experiment in a line: Growth inhibition of human A375 cells after 3 hrs by MTT assay. The following applies: A-375, 3 h. The format is functional, cell-based. A digest of the protocol:
(§2)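 Adherent cells grown in 10% FBS medium (RPMI 1640 or DMEM) were exposed to drug for 3 h. They were then grown until control wells reached ~80% confluence (3–5 days) and quantified by MTT metabolism or crystal violet staining. IC50 was taken from growth inhibition. Each condition was run in hexuplicate, and experiments were done at least twice.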

The next assay has as its system SHP77. The experiment in a line: Growth inhibition of human SHP77 cells after 3 hrs by MTT assay. The format is functional, cell-based. The following applies: SHP77, 3 h. A digest of the protocol:
as §2
On the technique in general: Tetrazolium assays rely on reduction of a dye to a coloured formazan, in cell work by metabolically active cells.

A short description of assay [2]: Growth inhibition of human IGROVI cells after 48 hrs by MTT assay. In kind it is functional, cell-based.
The next assay deals with DU-145. Kind of assay: Growth inhibition of human DU145 cells after 48 hrs by MTT assay. The format is functional, cell-based. The following applies: DU-145, 48 h.
The subject of a further assay is MDA-MB-435. Kind of assay: Growth inhibition of human MDA-MB-435 cells after 3 hrs by MTT assay. The following applies: MDA-MB-435, 3 h. In kind it is functional, cell-based. In outline: as §2
Assay [3] is described as follows: Growth inhibition of human HL60(TB) cells after 48 hrs by crystal violet assay. In kind it is functional, HL-60(TB). Particulars: HL-60, 48 h.
The nature of assay [4]: Growth inhibition of human MCF7/ADR cells after 48 hrs by crystal violet assay. Particulars: NCI/ADR-RES. The format is functional, cell-based.
The subject of assay [5] is HL-60. Kind of assay: Induction of apoptosis in HL60 cells assessed as annexin V positive cells. The format is functional, Homo sapiens. In outline:
as §1

Assay [6] has as its system HCT-116. The experiment in a line: Induction of apoptosis in human HCT116 cells at 400 nM for 3 hrs relative to control cells by annexin V staining assay. The format is functional, cell-based. In outline: (§3)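 HCT-116 cells in McCoy's medium/10% FBS were exposed to drug at a series of concentrations, or to vehicle, for 3 h. At 48 h post-treatment they were trypsinized and washed in cold PBS. They were then stained with annexin V-fluorescein and propidium iodide in HEPES pH 7.4/CaCl2 binding buffer, and the percent apoptotic cells was measured by flow cytometry.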

The next assay has as its system MIA PaCa-2. The experiment in a line: Growth inhibition of human MiaPaCa2 cells after 3 hrs by MTT assay. The format is functional, cell-based. The following applies: MIA PaCa-2, 3 h. A digest of the protocol:
as §2

Another assay concerns BXPC-3. The experiment in a line: Growth inhibition of human BxPc3 cells after 3 hrs by MTT assay. The format is functional, cell-based. The following applies: BXPC-3, 3 h. In outline:
as §2

For assay [7], the system named is HCT-116. The experiment in a line: Induction of apoptosis in human HCT116 cells at 50 nM for 3 hrs by annexin V staining assay. In kind it is functional. A digest of the protocol:
as §3

Assay [8] relates to HCT-116. The experiment in a line: Induction of apoptosis in human HCT116 cells at 200 nM for 3 hrs by annexin V staining assay. The format is functional. A digest of the protocol: as §3
Assay [9] is filed under the species Homo sapiens. The experiment in a line: Inhibition of topoisomerase 2 at 50 nM by decatenation assay. In outline:
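Human recombinant topoisomerase II (one unit) was incubated with 143 ng catenated kinetoplast DNA, with or without drug, for 30 min at 37 °C. The buffer held 120 mM KCl, 50 mM Tris-HCl, 10 mM MgCl2, 0.5 mM DTT, 0.5 mM ATP and 30 μg/mL BSA. Reactions were stopped with sarkosyl/glycerol dye, and decatenation was resolved by agarose gel electrophoresis.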

In another assay the test system is SF-268. The experiment in a line: Growth inhibition of human SF268 cells after 48 hrs by MTT assay. In kind it is functional, cell-based. Particulars: SF-268, 48 h.
The next assay relates to PC-3. Kind of assay: Growth inhibition of human PC3 cells after 3 hrs by MTT assay. In kind it is functional, cell-based. Particulars: PC-3, 3 h. In outline: as §2
The next assay relates to UACC-257. Kind of assay: Growth inhibition of human UACC257 cells after 48 hrs by MTT assay. The format is functional, cell-based. Particulars: UACC-257, 48 h.
A further assay has as its system RXF 393. Kind of assay: Growth inhibition of human RXF393 cells after 48 hrs by MTT assay. The following applies: RXF 393, 48 h. In kind it is functional, cell-based.
For assay [10], the system named is HL60/MX2. The experiment in a line: Effect on G2/M arrest in topoisomerase 2 deficient human HL60/MX2 cells at 100 nM after 24 hrs. The format is functional, cell-based. In outline: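 HL-60/MX2 cells in RPMI 1640/10% FBS were treated with 100 nM drug or vehicle for 24 h, then centrifuged and washed in cold PBS. They were fixed in 50% ethanol, treated with RNase A and stained with propidium iodide (50 μg/mL final). Cell cycle distribution was read by flow cytometry.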

In assay [11] the test system is HCT-116. The experiment in a line: Growth inhibition of human HCT116 cells after 48 hrs by MTT assay. The format is functional, cell-based. The following applies: HCT-116, 48 h.
The species named for assay [12] is Homo sapiens. The experiment in a line: Inhibition of topoisomerase 2 at 500 nM by decatenation assay. In outline: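 Kinetoplast DNA decatenation: 143 ng catenated kDNA with one unit human recombinant topoisomerase II, ± drug at 500 nM. Buffer: 120 mM KCl, 50 mM Tris-HCl, 10 mM MgCl2, 0.5 mM DTT, 0.5 mM ATP, 30 μg/mL BSA. Incubated 30 min at 37 °C. Stopped with sarkosyl/glycerol loading dye, then resolved by agarose gel electrophoresis.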

The next assay relates to NCI-H460. Kind of assay: Growth inhibition of human NCIH460 cells after 48 hrs by MTT assay. The format is functional, cell-based. The following applies: NCI-H460, 48 h.
Assay [13] relates to HCT-116. The experiment in a line: Cell cycle arrest in human HCT116 cells by accumulation at G2/M phase at 400 nM for 3 hrs by flow cytometry. In kind it is functional, cell-based. In outline:
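HCT-116 cells in McCoy's medium with 10% FBS, exposed 3 h at 400 nM or vehicle, then grown on and analysed 24 h post-treatment. Cells trypsinized, washed in cold PBS/2 mM EDTA, fixed in 50% ethanol, RNase A treated, stained with propidium iodide (50 μg/mL final). DNA content by FACScan flow cytometry.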

Assay [14] deals with HL-60. The experiment in a line: Effect on G2/M arrest in human HL60 cells at 100 nM after 24 hrs. The format is functional, cell-based. In outline:
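HL-60 cells kept in RPMI 1640 with 10% FBS, 2 mM L-glutamine, 10 mM HEPES. Exposed continuously for 24 h at 100 nM or vehicle. Cells centrifuged, washed in cold PBS/2 mM EDTA, fixed in 50% ethanol, RNase A treated, stained with propidium iodide (50 μg/mL final). Cell cycle distribution read by flow cytometry.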

For `COc1cccc2c1C(=O)c1c(O)c3c(c(O)c1C2=O)C[C@@](O)(C(=O)CO)C[C@@H]3O[C@H]1C[C@@H]2NCO[C@@H]2[C@H](C)O1` [DOXAZOLIDINE], the Activity is 75% with HL60/MX2 [1]; 77% in the assay with HL-60 [5]; “Dose-dependent effect” with HCT-116 [6]; 20% in the assay with HCT-116 [7]; 60% with HCT-116 [8]. For the same compound, the IC50 – broadly, the midpoint of a concentration-inhibition curve – with A-375 was 1 nM; in the assay on SHP77, 2 nM; in [2], less than 1.38 nM; in the assay with DU-145, 3.16 nM; with MDA-MB-435, 10 nM; in assay [3], 0.331 nM. The IC50 in [4] is less than 18.6 nM; with MIA PaCa-2 it was 3.16 nM; with BXPC-3, 10 nM; in the assay on SF-268 it was 2.63 nM; in the assay with PC-3, 10 nM; in the assay on UACC-257, less than 1.51 nM. In the assay on RXF 393, this compound gave an IC50 of less than 0.977 nM. In addition, the result in the assay filed under Homo sapiens [9] and with HL60/MX2 [10] was Active.
On to `COc1cccc2c1C(=O)c1c(O)c3c(c(O)c1C2=O)C[C@@](O)(C(=O)CO)C[C@@H]3O[C@H]1C[C@H](N)[C@H](O)[C@H](C)O1` [DOXORUBICIN], for which the IC50 in the assay on HCT-116 [11] is 70.8 nM; in the assay with A-375, 200 nM; in the assay on SHP77, greater than 1000 nM; in assay [2] it was 110 nM; in the assay with DU-145, 110 nM; with MDA-MB-435, 158 nM. Besides, the IC50 is 58.9 nM in [3]; 13200 nM in assay [4]; 316 nM in the assay on MIA PaCa-2; 6.03 nM in the assay on NCI-H460; 91.2 nM with SF-268; 316 nM in the assay with PC-3. Further, the IC50 with UACC-257 was 209 nM; in the assay with RXF 393, 178 nM. Also, the values for the Activity in the assay on HL60/MX2 [1] and in the assay with HL-60 [5] were 5% and 29%, respectively. In addition, the outcome in the assay filed under Homo sapiens [12] and in the assay with HCT-116 [13] was Active. Further, in the assay on HL-60 [14], the result was inactive.
